Experiment [1] deals with Plasmodium falciparum. In words: Antimalarial activity against chloroquine-sensitive Plasmodium falciparum 3D7 infected in human erythrocytes after 96 hrs by luciferase based delayed death assay. The format is functional, organism-based. Conditions: 3D7, 96 h. In outline: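 Delayed-death format of the 3D7 erythrocyte proliferation assay: parasites incubated 96 hours with compound so that activity against progeny is detected, with luciferase as the viability reporter; IC50 taken from this read-out.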

The subject of experiment [2] is Plasmodium falciparum. Kind of experiment: Antimalarial activity against chloroquine-sensitive Plasmodium falciparum 3D7 infected in human erythrocytes after 72 hrs by SYBR Green I staining. Particulars: 3D7, 72 h.
Experiment [3] deals with Plasmodium falciparum. In words: Ratio of IC50 for chloroquine-sensitive Plasmodium falciparum 3D7 by luciferase based delayed death assay to IC50 for chloroquine-sensitive Plasmodium falciparum 3D7 by SYBR Green I staining. The format is functional. In outline: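 P. falciparum 3D7 in human erythrocytes (0.3% parasitemia, 2.5% hematocrit final), seven fivefold dilutions from 5.7 or 29 μM. Standard format: 72 h at 37 °C, 5% CO2, then saponin/Triton lysis with SYBR Green I overnight in the dark, fluorescence 485/535 nm. Delayed-death format: 96 h, luciferase viability read-out. The line is the ratio of the delayed-death IC50 to the SYBR IC50.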

Experiment [4] concerns Schistosoma mansoni. In words: Antischistosomiasis activity against Schistosoma mansoni at 5 nM to 50 uM by thioredoxin glutathione reductase biochemical assay. The format is functional. In short, it runs like this: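 S. mansoni TGR (20 nM) preincubated 10 min at room temperature with 100 μM NADPH and compound (50 μM to 5 nM, eight levels) in 0.1 M potassium phosphate pH 7.4, 10 mM EDTA. Then 3 mM DTNB was added and A412 followed over the first 3 min. Residual activity was expressed relative to DMSO controls, in triplicate, and IC50 derived.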

Experiment [5] concerns Schistosoma mansoni. In words: Antischistosomiasis activity against Schistosoma mansoni assessed as worm mobility and survival at 10 uM by stereomicroscopic analysis. The format is functional, organism-based. In short, it runs like this:
(§1)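 Adult worms perfused with RPMI 1640 from female Swiss-Webster mice 7 weeks after cercarial infection. They were washed and held at 15–20 per well in cRPMI (25 mM HEPES, penicillin/streptomycin, 10% FBS) overnight at 37 °C, 5% CO2. Compound from 10 mM DMSO stock was tested at 50, 10, 5 and 1 μM against DMSO-only wells. Media plus compound were renewed every 48 h; motility and survival scored by stereomicroscope, 10 s per worm.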

For experiment [6], the system named is Schistosoma mansoni. In words: Antischistosomiasis activity against Schistosoma mansoni assessed as worm mobility and survival at 50 uM after 24 hrs by stereomicroscopic analysis. It counts as functional, organism-based. In short, it runs like this:
as §1

The subject of experiment [7] is Ancylostoma ceylanicum. Kind of experiment: Nematicidal activity against Ancylostoma ceylanicum assessed as live/dead worms at 100 uM up to 120 hrs by adult worm killing assay. It counts as functional, organism-based. In short, it runs like this: (§2)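 Adult A. ceylanicum taken from small intestine of infected Syrian hamsters, cultured in RPMI 1640 with 50% FCS, penicillin/streptomycin, Fungizone. Ten worms per well, 2 wells per treatment, with 100 μM compound; DMSO and 100 μM albendazole controls. Wells scored by light microscopy every 24 h for percent live/dead, death meaning complete loss of motility, across 120 h.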

Experiment [8] deals with Ancylostoma ceylanicum. In words: Nematicidal activity against Ancylostoma ceylanicum assessed as live/dead worms at 100 uM after 72 hrs by adult worm killing assay. The format is functional, organism-based. In short, it runs like this:
as §2

Active and inactive are the calls of the source. No cut-off for these calls is given here. Some results are limits rather than exact numbers.

The term IC50 denotes the concentration at which inhibition is half-maximal.

Regarding `C[C@@H]1CC[C@H]2[C@@H](C)C(=O)O[C@@H]3O[C@@]4(C)CC[C@@H]1[C@]32OO4` [ARTEMISININ], the figures for the IC50 in experiment [1] and in experiment [2] were 12 nM and 11 nM, respectively.
As to `CC(C)(C)N(Cc1cc(Nc2ccnc3cc(Cl)ccc23)cc(-c2no[n+]([O-])c2/C=N/O)c1)N=O`, the 50% inhibitory concentration (IC50) in experiment [1] worked out at 1070 nM; in experiment [2], 24 nM. Moreover, the “Ratio IC50” value in experiment [3] is listed as 50.
In the case of `N#Cc1c(-c2ccccc2)no[n+]1[O-]` [FUROXAN], the outcome in experiment [4] and in experiment [5] was Active.
Consider `CCN(CC)Cc1cc(Nc2ccnc3cc(Cl)ccc23)ccc1O`, for which the values for the concentration for half-maximal inhibition (IC50) in experiment [1] and in experiment [2] were over 10000 nM and 15 nM, respectively.
For `CC(C)(C)NCc1cc(Nc2ccnc3cc(Cl)ccc23)cc(-c2no[n+]([O-])c2C#N)c1`, the IC50 in experiment [1] turned out to be 630 nM; in experiment [2], 40 nM. The result in experiment [4], in experiment [6], in experiment [7] and in experiment [8] was Active. In experiment [5], the result was inactive.
As for `CC(C)(C)N(Cc1cc(Nc2ccnc3cc(Cl)ccc23)cc(-c2no[n+]([O-])c2C#N)c1)N=O`, the IC50 was over 15000 nM in experiment [1] and 113 nM in experiment [2].
As to `CC(C)(C)NCc1cc(Br)cc(Nc2ccnc3cc(Cl)ccc23)c1`, the IC50 in experiment [1] is 65 nM; in experiment [2], 7 nM.

The record behind these values is ChEMBL document CHEMBL3217651, “A furoxan-amodiaquine hybrid as a potential therapeutic for three parasitic diseases()” (Medchemcomm, 2012).
